Experimental data: the RNAGym collection of RNA variant scans (doi:10.1126/science.aae0568)
Variants at the floor of the assay were thinned out.

B1: tRNA (parent)
chain: GUUCCGUUGGCGUAAUGGUAACGCGUCUCCCUCCUAAGGAGAAGACUGCGGGUUCGAGUCCCGUACGGAACG

Variants of: B1
Assay: yeast fitness relative to wild type (ratio to wild type); higher = fitter; tRNA-Arg(CCU), competitive growth, 37 C, YPD
Method in brief: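 Start and end populations of a pooled competition were compared by 100-nucleotide paired-end sequencing of gene amplicons. The Saccharomyces cerevisiae strains carried tRNA-Arg(CCU) gene variants at the native genomic locus, synthesised with a 3% per-site mutation rate at 69 sites, and competed in YPD at 37°C for 24 hours in six parallel replicates. Darwinian fitness relative to wild type was based on the change in genotype frequencies. Genotypes required ≥ 100 starting reads, and estimates < 0.5 were set to 0.5.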

Variant	yeast fitness
GUUCCGUUGGCGUAAUGGUAACGCGUCCCCCUCCUGAGGAGAAGACUGCGGGUUCGAGUCCCGUACGGAACG	0.989
GUUCCAUUGGCGUAGUGGUAACGCGUCUCACUCCUAAGGAGAAGACUGCGGGUUCGAGUCCCGUACAGAACG	≤ 0.5
GUUCCGUUGGCGUAAUGGUAACGCGUUUCCCUCCUAAGGAGAAGACUGCGGGUUCGACUCCCGUACGGCACG	1.05
GUUCCGUUGGCGUAAUGGUAACGCGUCUCCCUCCUAAGGGGAAGGCUGCGGAUUCGAGUCCCGUACGGAACG	≤ 0.5
GUUCCGUUGGCGUAAUGGUUACGCGUCUCCCUCCUAAGGAGAAGACUGCGGGUUCGAGUCCCGAACGGAACG	0.821
GUUCCGUUGGCGUAAUGGUAACGCGUAUCCCUCCUAAGGAGAUGACUGCGGGUUCGAGUCCCGUACGGAACG	1.03
GUUCCGUUGGGGUAAUGGUAACGCGUCUCCCCCCUAAGGUGAAGACUGCGGGUUCGAGUCCCGUACGGAACG	0.662
GUUCCGUUGGCGUAAUGGUAACGCGUGUCCCUCCUGAGGAGAAGACUGCGGGUUCGAGUCCCGUACGGAACG	0.542
GUUCGGUUGGCGUAAUGGUAACACCUCUCCCUCCUAAGGAGAAGACUGCGGGUUCGAGUCCCGUACGGAACG	≤ 0.5
GUUCCCUUGGCGUAAUGGUAACGCGUCUUCCUCCUAAGGAGAAAACUGCGGGUUCGAGUCCCGUGCGGAACG	≤ 0.5
GUUCCGUUGGCGUAAUGGUAACGCGUUUCCCUCCUAGGGAGAAGACUGCGGGUUCGAGUCCCGUACGGAACG	0.899
GUUCCGUUGGCGUAAUGGUAACCCGUCUCCCUCCUAAGGAGCAGACAGGGGGUUCGAGUCCCGUACGGAACG	≤ 0.5
GUUCCGUUGGCGUAAUGGUAACGCGUCUCCUUCCUAAGGGGAAGACUGCGGGUCCGAGUCCCGUACGGAUCG	0.527
GUUCUGUUGGCGUAUUAGUAACGCGUCUCCCUCCUAAGGAGAACACUGCGGGUUCGAGUCCCGUACGGAACG	≤ 0.5
GUUCCGUUGGCGUAAUGGUAACGCGUCUCGCUCCUAAGGGGAAGACUGCGGCUUCGCGUUCCGUACGGACCG	≤ 0.5
GUUCCCUUGGCGUAAUGGUAACGCCUCUGCCUCCUAAGGAGAAGACUGCGGAUUCGAGUCCCGUACGGUACG	0.527
GUUCCGUUGGCGCAAUGGUAACGCGUCUCCCUCCUAAGGUGAAGACUGCGGGUUCGGGUCCCGUACGGAACG	0.688
GUUCCGUCGGCGUAAUGGUAACGGGUCUCCCUCCUAACGAGAAGACUGCGGGUUCGUGUCCCGUACGGAACG	≤ 0.5
GUUCCGUAGGCGUAAUGGUAACGCGUCCCCCUACUAAGGAGAAGACUGCGGGUUCGAGUCCCGUACGGAACG	≤ 0.5
GUUCCGUUGGCGUAAUGGUAACGCGUCUCCCUCCUAAGGAGAAGACUCGGGGUUCGAGUCCCGUACGGAACG	0.621
GUUCCGUUGGCGUAAUGGUAACGCGUUUCCCUCCUAAGGAGAAGACUGCGGGUUCGCGUCCCGUACGGAACG	0.676
GUUCAGUUGGCGUAAUGGUAACGCGUCUCUCUCCAAAGGAGGAGACUGCGGGUUCGAGUCUCAUACGGAACG	0.538
GUUCCGUUGGGGUAAUGGUAACGCGUCUCCCUCCUUAGGAGAAGACUGCGGGUUCGAGUCCCGUACGGAACG	≤ 0.5
GUUCCGUUGGUGCAAUGGUAACGCGUCUCCCUCCUAAGGAGUAGACUGCGGGUUCGAGUCCCAUACGGAACG	≤ 0.5
GUUCCGUUGGCGUAAUGGUAACGCGUCUGCAUCCUAAGGAGAAGACUGCGGGUUCGAGUCCCGUACGGAACG	0.511

Variant	yeast fitness
GUUCCGUUGGCAUAGUGGUAACGCGUCUCCCUCCUAAGGAGAAGACUGCGGGUUCGAGUCCCGUCCGGAGCG	≤ 0.5
GUUCCGUUGGCGUCAUGGUCACGCGUCUCCCUCCUAAGGAGGAAACCGCGGGUUCGAGUCCCGUACGGAACG	≤ 0.5
GUUCCGUUCGCGUAAUGGUAACGCGUCUCCCUCGUAAGGAGAAGACUGCGGGUUCGAGUCUCGUAUGGAACG	0.58
GUUCCGUUGGCGUAAUGGUAGCGCGUCUCCCUCCUAAGGAGAAGACUGCGGGUUCGUGUCCCGUACGGAACG	0.97
GUACCGUUGGCGUAAUGGUAACGCGUCUCCCUCCUAAGGAGAAGACUGCGGGUGCGCGUCCCGUACGGAACG	≤ 0.5
GUUCCGUUGGUGUAAUGGUAACGCGUCUCCCUCCUAAGGUGAAGACUGCGGGUUUGAGUCCCGUACGAAACG	≤ 0.5
GUUCCGUUGGCGUAAUGGUAACGCGUCUCCCUCCUGAGGAGAAGAUUGCGGGUUCGAGUCCCGUACGGUACG	0.841
GUUCCGUUGGCGUAAUGGUAACGCGUCUCCCUCCUAAGGAGGAGACAGCGGGCUCGAGUCCCGUACGGAACG	≤ 0.5
GUUCCGUUGGCGUAAUGGCAACGCGUCUCCCUCCUAAGGAGAAGACUGCGGGUUGGAGUCCCGUCCGGAACG	≤ 0.5
GUUCGGUUGGCGUAAUGGUAACGCGUCUUACUCCUAAGGAGAAGACUGCGGGUUCGAGUCCCGUAUGGAACG	0.645
GUUCCGUUAGCGUAAUGGUAACGCGUCUCCCUGCUAAGGAGAAGACUGAGGGUUCGAGUCCCGUACGGUACG	≤ 0.5
GUUCCGUUGGCGUAAUGAUAACGCGUCUCCCUCUUAAGGAGACGAGUGCGGGUUCGAGUCCCGUACGGAACG	≤ 0.5
GUUCCGUUGGCGUAAUGGCAACGCGUCUCCCUCCUAAGGAGAAGACUCCGGGUUCGAGUCCCGUACGGCACG	1.03
GUUCGGUUGGCGUAAUGGUAACGCGUCUCCCUCCUAAGGAGAAGACUAUGGGUUCGGGUCCCGUACGGAACG	0.624
GUUCCGUAGGCGUAAUGAUAACGCAUCUCCCUUCUAAGGAGAAGACUGCGAGUUCAAGUCCCGUAUGGAACG	≤ 0.5
GUUCCGUUGGCGUAAUGGUAACGCGUAUCCCUCCUAAGGAGCAGACUGCGGGUUCGAGUCCCGUACCGCACG	≤ 0.5
GUUCCGUUGGCGUAAUGGUAACGCGACUCCCUCCUAAGGAGAAGAUUGCGGGUUCGAGUCCCGUACGGAACG	0.874
GUUCCGUUGGCGUAUUGGUAAGGCGUCUCCGGCCUAAGGAGAAGACUGCGGGUUCGAGUCCCGUACGGAACG	0.626
GUUCCGUUGGCGUAACGGUAACGCGUCUGCCUCCUAAGGAGAAGACUGCGGGAUCGAGUCCCGCACGGAACG	≤ 0.5
GUUACGUUGGCGUAAUGGUAACGCGUCUCCCUCCUAAGGAGAAGACUGCGGCUUCGCGUCCCCUACGGAACG	0.56
GUUCCGUUGGCGUAAAGAUAACGCGUCUCCGUCCUAAGGAGAAGACUGCGGGUUCGAGUCCCGUACGGAACG	0.527
GGUCCGUUGGCGUACUGGUAACGUGUCUCCCUCCUAAGGAGAAGACUGCGGGUUUGAGUCCCGUGCGGAACG	≤ 0.5
GUUCCGUUGGCGUAAUGGUAACGCGCCUCCCUCAUAAGGAGAAGACUGCGGGUUCGAGUCCCGUACGGAACG	0.817
GUUGCGUUGGCGUAAUGGUAAGGCGUCUCCCUCCUAAGGAGAAGACUGCGGGUUCGAGUCCCGUACGGAACG	0.787
GUUCCGUUGGCGUGAUGGUAACGCGUCUCCCUCCUGAGGAGAAGGCUGCGGGUUCGAGUCCCGUUCGGAACG	≤ 0.5

Variant	yeast fitness
GUUCCGUUGGCGUAUUGGUAACGCGUCUCCCUCGUAAGGAGAAGACUGCGGGUUUGAGUCCCGUACGGCACG	≤ 0.5
GUUCCGUUGGCGUAAUGGUCACGCGUCUCCCUUCUAACGAGAAGACUGCGGGUUCGAGUCCCGUACGGAACG	≤ 0.5
GUUCCGUUGGCGUAAUGGUAACGAGUCUCCCUCCUAAGGAGGAGACUGUGGGUUCGAGGCCAGUACGGAACG	0.547
GUUCCGUUGGCGUAAUGGUAACGCAUCUCCCUCCUAAGGUGAAGACUGCGGGUUCGAGUCUCGUACGGAACG	0.669
GUUCCGUUGGCGCAAUGGUAACGCGUCCCCCUCCUAAGGAGAAGACUGCGGGUUCGAGUCCCGUACGGAACG	0.838
GUUCCGUUGGCGUAAUGGUAACGCGUCCCCCUCCUAAGGAGACCACUGCGGGUUCGAGUCCCGUACGGAACG	≤ 0.5
GUUCCGGUGGGGUAAUGGUAACGCGUCUCCCUCUUAAGGAAAAGACUGCGGGUUCGAGUCCCGUGCGGAACG	≤ 0.5
GUUACGUUGGCGUAAUGGUCACGCGUCUCCCUCCUAAGGAGAAGACUGCGGGUUCGAGUCCCGUACGGAACG	0.64
GUUCCGGUGGCGUAAUGGUACCGCGUCUCCCUCCUAAGGAGAACACUGCGGGUUCGAGUCCCGUAUGGAACG	≤ 0.5
GUUCCGUUGGCGUACUGGUAACGCGUCUCCCUCCUAAGGAGAAGACUGCGGGUUCGAGUCCCGUUCGGAACG	0.841
GUUCCGAUGGCGUAAUGGUGACACGGCUCCCUCCUAAGGAGAAGACUGCGGGUUCGAGUCCCGUACAGAACG	≤ 0.5
GUUCCGUUGGCGUAUUGGUAACGCGUCUCCCUCCUAAAGCGAAGACUGCGGGUUCGAGUCCCGUACGGAACG	≤ 0.5
GUUCCGUUGGCGUAAUGGUAACGCGUCUCCUACCUAAGGAGAAGACUGCGGGUUCGAGUCUCGUACGGAACG	0.627
GUUCCGUUGGCGUAAUGGUAACGCGUCUCCCUCCUAAGGAGAAGACUGCGGGUUAGAGUCCCGUACGGUACG	0.694
GUUCCGUUGGCGUAAUGAUAACGCGUCUCUCUCCUAAGGACAAGACUGCGGGUUCGAGUCCCGUACGGAACG	≤ 0.5
GUUCCGUUGGCGUAAAGGUAACGCGUCUCUCUCCUAAGGAGAAGACUGCGGGUUCCAGUCCCGUACGGAACG	≤ 0.5
GUUUCGUUGACGUAAUGGUAACGCGUCUCCCUCCUAAGGAGAAGACUGCGGGUUCGAGUGCCGUAGGGUACG	≤ 0.5
GUUCCGUUGGCCUAAUGGUAACGCGUCUCCCUCCUAAGGAGAAGACUGCGGCUUCGAGUCCCGUAUGGAACG	≤ 0.5
GUUCCGUUGGCGUAAUGGUGACGCGUCUCCCUCCUAAGGAGACGACUGCGGGUUCGAGUCUCGUACGGACCG	≤ 0.5
GUUCCGUUGGCGUAAUGGUAACGCGUCUCCCUCCUAAGGAGAAGAAUGCGGAUUCGAGUCCCCUACGGAACG	0.555
GUUCCGUUCGCGUAAUGGUAACGGGUCUCCCUCCUAAGGAGAAGACUGCGGGUUCGAGUCCCGUACGGAACG	≤ 0.5
GUUCCGUUGGCCUAAUGGUAACGCGUCUCCCUCCUAUGGAGAACACUGCGGGUUCGAGUCCCGUACGGAACG	0.538
GUUCCGUUGGUGUAAUGGUAACGCGUUUCCCUCCUAAGGAGAAGCCUGCGGGUUCGCGUCCCGUACGGAACG	≤ 0.5
GUUCCGUUGGCGUAAUGGUAACGCGUCCCCCUCCUAAGGAGAAGACUGCGGGUUCGAGUCCCCUACGGAACG	0.611
GUUCCGUUGGCGUAAUGGUAACGCGUCUCCCUCCUAAGCAGAAGACUGCGGGUUCGAGUUCCGUACGGAACG	0.656
